From ChEMBL document CHEMBL1156527, “Potent D-peptide inhibitors of HIV-1 entry” (Proc Natl Acad Sci U S A, 2007)
Calls of active or inactive are those of the source. The rule behind the calls is not given here.

Assays:
[1] = system: Human immunodeficiency virus 1; assay: Antiviral activity against HIV1 HXB2 in HOS-CD4-CXCR4 cells by viral infectivity assay; format: functional, organism-based; conditions: Human immunodeficiency virus 1, HXB2
How it was run: (§1)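 Single-cycle pseudovirion entry assay. HXB2 pseudovirions were used on HOS-CD4-CXCR4 cells, and BaL or JRFL on HOS-CD4-CCR5 cells. 8 μg/ml DEAE-Dextran served as fusion enhancer, and medium was changed ≈24 h post-infection. DMSO-dissolved samples were run at 1% final DMSO against a 1% DMSO uninhibited control. IC50 comes from duplicate assays. Toxicity was checked microscopically and by luciferase with VSV-G pseudotyped virions, where a >10% loss meant toxicity.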

[2] = system: Human immunodeficiency virus 1; assay: Antiviral activity against HIV1 JRFL in HOS-CD4-CCR5 cells by viral infectivity assay; format: functional, organism-based; conditions: Human immunodeficiency virus 1, JRFL; how it was run: as §1
[3] = system: Human immunodeficiency virus 1; assay: Antiviral activity against HIV1 BaL in HOS-CD4-CCR5 cells by viral infectivity assay; format: functional, organism-based; conditions: Human immunodeficiency virus 1, BaL; how it was run: as §1
[4] = Binding affinity to HIV1 N-trimer gp41 mimic IZN36 by surface plasmon resonance analysis
HOS = assay: Cytotoxicity in VSV-G pseudotyped virion infected human HOS-CD4-CXCR4 cells assessed as luciferase level at 100 uM after 24 hrs; format: cell-based
How it was run: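 Single-cycle infection in HOS-CD4 target cells with VSV-G-pseudotyped luciferase virions in the presence of peptide, using 8 μg/ml DEAE-Dextran as fusion enhancer. Media were changed about 24 h after infection. DMSO-dissolved samples were run at 1% final DMSO against a 1% DMSO uninhibited control. A luciferase drop of more than 10% counted as cytotoxicity, alongside microscopic inspection at about 24 h.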

[5] = system: Human immunodeficiency virus 1; assay: Antiviral activity against HIV1 JRFL in HOS-CD4-CCR5 cells at 100 uM by viral infectivity assay; format: functional, organism-based
How it was run: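 JRFL pseudovirions were tested in single-cycle infection of HOS-CD4-CCR5 cells with 8 μg/ml DEAE-Dextran and a medium change ≈24 h post-infection. Inhibition was scored at 100 μM. DMSO-dissolved samples were at 1% final DMSO, normalized to a 1% DMSO control.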

Row | SMILES | IC50 [1] [nM] | IC50 [2] [nM] | IC50 [3] [nM] | Kd [4] [nM] | Activity (HOS) | Activity [5]
1 | CC(C)C[C@@H](NC(=O)[C@@H](Cc1c[nH]c2ccccc12)NC(=O)[C@@H](CCCNC(=N)N)NC(=O)[C@@H](Cc1c[nH]c2ccccc12)NC(=O)[C@@H](CCC(=O)O)NC(=O)[C@H]1CCCN1C(=O)[C@@H](CO)NC(=O)[C@@H](CCC(=O)O)NC(=O)[C@@H](CS)NC(=O)[C@@H](C)NC(=O)CNC(=O)[C@@H](CCCCN)NC(=O)[C@H](N)CCCCN)C(=O)N[C@H](CS)C(=O)N[C@H](C)C(=O)N[C@H](C)C(=O)O | 2200 |  |  |  |  | 
2 | CC(C)C[C@@H](NC(=O)[C@@H](Cc1c[nH]c2ccccc12)NC(=O)[C@@H](CCC(N)=O)NC(=O)[C@@H](Cc1c[nH]c2ccccc12)NC(=O)[C@@H](CCC(=O)O)NC(=O)[C@H]1CCCN1C(=O)[C@@H](Cc1ccc(O)cc1)NC(=O)[C@@H](CC(=O)O)NC(=O)[C@@H](CS)NC(=O)[C@@H](C)NC(=O)CNC(=O)[C@H](N)CCCCN)C(=O)N[C@H](CS)C(=O)N[C@H](C)C(=O)N[C@H](C)C(=O)O | 620 | 24000 | 2200 | 80 |  | 
3 | CC(C)C[C@@H](NC(=O)[C@@H](CC(C)C)NC(=O)[C@@H](CCC(=O)O)NC(=O)[C@@H](CS)NC(=O)[C@@H](C)NC(=O)CNC(=O)[C@@H](CCCCN)NC(=O)[C@H](N)CCCCN)C(=O)NCC(=O)N[C@H](Cc1c[nH]c2ccccc12)C(=O)N[C@H](CCC(=O)O)C(=O)N[C@H](Cc1c[nH]c2ccccc12)C(=O)N[C@H](C)C(=O)N[C@H](Cc1c[nH]c2ccccc12)C(=O)N[C@H](CC(C)C)C(=O)N[C@H](CS)C(=O)N[C@H](C)C(=O)N[C@H](C)C(=O)O | 9500 | > 25000 | 12000 | 7000 | Toxic | 
4 | CC(C)C[C@@H](NC(=O)[C@@H](Cc1c[nH]c2ccccc12)NC(=O)[C@@H](CCCNC(=N)N)NC(=O)[C@@H](Cc1c[nH]c2ccccc12)NC(=O)[C@@H](CCC(=O)O)NC(=O)[C@H]1CCCN1C(=O)[C@@H](Cc1ccc(O)cc1)NC(=O)[C@@H](CC(=O)O)NC(=O)[C@@H](CS)NC(=O)[C@@H](C)NC(=O)CNC(=O)[C@H](N)CCCCN)C(=O)N[C@H](CS)C(=O)N[C@H](C)C(=O)N[C@H](C)C(=O)O | 1300 | 66000 |  | 130 |  | 
5 | CC(C)C[C@@H](NC(=O)[C@@H](Cc1c[nH]c2ccccc12)NC(=O)[C@@H](CCC(N)=O)NC(=O)[C@@H](Cc1c[nH]c2ccccc12)NC(=O)[C@@H](CCC(=O)O)NC(=O)[C@@H](CCCCN)NC(=O)[C@@H](Cc1ccc(O)cc1)NC(=O)[C@@H](CC(=O)O)NC(=O)[C@@H](CS)NC(=O)[C@@H](C)NC(=O)CNC(=O)[C@H](N)CCCCN)C(=O)N[C@H](CS)C(=O)N[C@H](C)C(=O)N[C@H](C)C(=O)O | 1700 | 110000 |  | 170 |  | 
6 | CC(C)C[C@@H](NC(=O)[C@@H](Cc1c[nH]c2ccccc12)NC(=O)[C@@H](CCCNC(=N)N)NC(=O)[C@@H](Cc1c[nH]c2ccccc12)NC(=O)[C@@H](CCC(=O)O)NC(=O)[C@H]1CCCN1C(=O)[C@@H](Cc1ccc(O)cc1)NC(=O)[C@@H](CC(=O)O)NC(=O)[C@@H](CS)NC(=O)[C@@H](C)NC(=O)CNC(=O)[C@@H](CCCCN)NC(=O)[C@H](N)CCCCN)C(=O)N[C@H](CS)C(=O)N[C@H](C)C(=O)N[C@H](C)C(=O)O | 2600 |  |  | 170 |  | 
7 | CC(C)C[C@@H](NC(=O)[C@@H](Cc1c[nH]c2ccccc12)NC(=O)[C@@H](CCCNC(=N)N)NC(=O)[C@@H](Cc1c[nH]c2ccccc12)NC(=O)[C@@H](CCC(=O)O)NC(=O)[C@H]1CCCN1C(=O)[C@@H](CO)NC(=O)[C@@H](CCC(=O)O)NC(=O)[C@H](CS)NC(=O)[C@@H](C)NC(=O)CNC(=O)[C@@H](CCCCN)NC(=O)[C@H](N)CCCCN)C(=O)N[C@@H](CS)C(=O)N[C@H](C)C(=O)N[C@H](C)C(=O)O |  |  |  |  |  | inactive
